How the values were obtained:
[1] = target: Voltage-gated inwardly rectifying potassium channel KCNH2 (Homo sapiens, UniProt Q12809); assay: Inhibition of human Erg expressed in HEK293 cells assessed as rubidium efflux after 4 hrs by atomic absorbance spectrometric analysis
[2] = target: T1, Melanin-concentrating hormone receptor 1 (Homo sapiens, UniProt Q99705); assay: Displacement of [125I]-MCH from MCHR1 after 2 hrs by scintillation counting
Method in brief: (§1)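 Competition binding on MCHR1 membrane preparation with 125I-MCH tracer. Compound diluted in 50 mM Tris pH 7.4, 10 mM MgCl2, 2.5 mM EDTA, 0.2% BSA. Incubation 2 h at 37 °C with shaking. Bound and free ligand separated by vacuum filtration through BSA-pretreated filter plates. Filters washed 4 times in Hepes/NaCl/BSA buffer, then counted by scintillation.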

[3] = target: T2, 5-hydroxytryptamine receptor 2C (Homo sapiens, UniProt P28335); assay: Binding affinity to serotonin 5HT2C receptor
T2 sequence (P28335 whole entry): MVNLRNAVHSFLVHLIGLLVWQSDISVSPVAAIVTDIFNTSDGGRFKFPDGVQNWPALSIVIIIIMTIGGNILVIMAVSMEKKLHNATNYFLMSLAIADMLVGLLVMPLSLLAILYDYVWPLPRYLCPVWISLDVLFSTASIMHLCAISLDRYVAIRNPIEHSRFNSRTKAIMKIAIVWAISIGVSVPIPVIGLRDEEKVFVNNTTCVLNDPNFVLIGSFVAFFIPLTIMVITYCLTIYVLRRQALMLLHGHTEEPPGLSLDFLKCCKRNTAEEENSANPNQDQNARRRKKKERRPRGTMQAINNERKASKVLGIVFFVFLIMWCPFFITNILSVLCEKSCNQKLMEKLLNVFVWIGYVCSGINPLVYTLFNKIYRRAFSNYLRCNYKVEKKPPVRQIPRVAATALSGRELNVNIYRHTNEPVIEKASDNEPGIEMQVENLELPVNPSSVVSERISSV

[4] = target: Alpha-2A adrenergic receptor (Homo sapiens, UniProt P08913); assay: Binding affinity to adrenergic alpha2A receptor
[5] = Ratio of drug uptake in brain to plasma of rat at 10 mg/kg, po; assay type: ADME, organism-based; design: dose 10 mg/kg, route oral; settings: brain and plasma, read-out: BPR
[6] = Oral bioavailability in cynomolgus monkey at 3 mg/kg; assay type: ADME, organism-based, Macaca fascicularis; settings: in vivo
Method in brief: (§2)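 Pharmacokinetics determined after IV dosing at 0.5 mg/kg and oral dosing at 3 mg/kg.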

[7] = Oral bioavailability in mouse at 3 mg/kg; assay type: ADME, organism-based; settings: in vivo; method in brief: as §2
Mu-type opioid receptor = Mu-type opioid receptor (Homo sapiens, UniProt P35372); assay: Binding affinity to opioid mu receptor
Chain of Mu-type opioid receptor (P35372 whole entry): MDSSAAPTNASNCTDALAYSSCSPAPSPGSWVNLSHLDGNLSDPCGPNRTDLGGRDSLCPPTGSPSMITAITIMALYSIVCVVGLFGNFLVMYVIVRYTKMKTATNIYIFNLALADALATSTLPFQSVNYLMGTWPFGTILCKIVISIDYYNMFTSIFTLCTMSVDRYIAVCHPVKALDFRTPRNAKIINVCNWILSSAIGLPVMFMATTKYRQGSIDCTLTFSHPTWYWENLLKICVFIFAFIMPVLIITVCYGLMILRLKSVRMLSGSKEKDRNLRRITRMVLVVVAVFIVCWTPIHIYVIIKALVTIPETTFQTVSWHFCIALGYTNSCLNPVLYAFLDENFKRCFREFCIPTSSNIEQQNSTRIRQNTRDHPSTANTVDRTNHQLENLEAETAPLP

[8] = target: Sodium-dependent serotonin transporter (Homo sapiens, UniProt P31645); assay: Binding affinity to serotonin transporter
Rhesus monkey = assay: Cardiotoxicity in rhesus monkey assessed as QT prolongation administered as bolus dose; assay type: toxicity, organism-based, Macaca mulatta; settings: in vivo
Method in brief: (§3)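 Anesthetized rhesus monkeys received an IV bolus followed by a 45 min IV infusion. QTc recorded throughout.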

Cynomolgus monkey = assay: Cardiotoxicity in cynomolgus monkey assessed as QT prolongation at 30 mg/kg, po; assay type: toxicity, organism-based, Macaca fascicularis; design: dose 30 mg/kg, route oral; settings: in vivo
Method in brief: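 Cynomolgus monkeys (n = 3) given a single 30 mg/kg oral dose; QTc monitored.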

[9] = Cmax in dog at 300 mg/kg, po; assay type: ADME, organism-based, Canis lupus familiaris; design: dose 300 mg/kg, route oral; settings: in vivo
Method in brief: (§4)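 Dogs dosed orally at 300 mg/kg in a 4 h study. QTc monitored throughout; plasma Cmax determined.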

[10] = target: Melanin-concentrating hormone receptor 2 (Homo sapiens, UniProt Q969V1); assay: Antagonist activity at human MCHR2 assessed inhibition of MCH-mediated intracellular Ca2+ calcium mobilization; assay type: functional, cell-based
Chain of Melanin-concentrating hormone receptor 2 (Q969V1 whole entry): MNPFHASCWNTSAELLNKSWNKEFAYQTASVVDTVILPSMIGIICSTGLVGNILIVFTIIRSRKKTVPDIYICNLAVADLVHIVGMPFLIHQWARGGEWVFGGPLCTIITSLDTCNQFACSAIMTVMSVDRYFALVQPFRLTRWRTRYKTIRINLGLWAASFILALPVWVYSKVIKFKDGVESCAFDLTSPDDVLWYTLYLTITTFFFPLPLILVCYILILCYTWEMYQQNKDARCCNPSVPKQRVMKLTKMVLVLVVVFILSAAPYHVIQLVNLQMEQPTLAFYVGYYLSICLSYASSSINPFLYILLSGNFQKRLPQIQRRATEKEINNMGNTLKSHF
Method in brief: (§5)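 MCH-evoked intracellular Ca2+ mobilization read by aequorin luminescence in cells. Antagonism measured as blockade of the MCH response.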

[11] = Clearance in mouse at 0.5 mg/kg, iv; assay type: ADME, organism-based; design: dose 0.5 mg/kg, route intravenous; settings: in vivo; method in brief: as §2
Canis familiaris [12] = assay: Cardiotoxicity in dog assessed as QT prolongation at 300 mg/kg, po; assay type: toxicity, organism-based, Canis lupus familiaris; design: dose 300 mg/kg, route oral; settings: in vivo; method in brief: as §4
[13] = target: Sodium-dependent noradrenaline transporter (Homo sapiens, UniProt P23975); assay: Binding affinity to norepinephrine transporter
[14] = Mean residence time in mouse at 3 mg/kg, po; assay type: ADME, organism-based; design: dose 3 mg/kg, route oral; settings: in vivo; method in brief: as §2
[15] = Clearance in rat at 0.5 mg/kg, iv; assay type: ADME, organism-based; design: dose 0.5 mg/kg, route intravenous; settings: in vivo; method in brief: as §2
[16] = target: Muscarinic acetylcholine receptor M2 (Homo sapiens, UniProt P08172); assay: Binding affinity to muscarinic M2 receptor
[17] = target: 5-hydroxytryptamine receptor 2A (Homo sapiens, UniProt P28223); assay: Binding affinity to serotonin 5HT2A receptor
Chain of 5-hydroxytryptamine receptor 2A (P28223 whole entry): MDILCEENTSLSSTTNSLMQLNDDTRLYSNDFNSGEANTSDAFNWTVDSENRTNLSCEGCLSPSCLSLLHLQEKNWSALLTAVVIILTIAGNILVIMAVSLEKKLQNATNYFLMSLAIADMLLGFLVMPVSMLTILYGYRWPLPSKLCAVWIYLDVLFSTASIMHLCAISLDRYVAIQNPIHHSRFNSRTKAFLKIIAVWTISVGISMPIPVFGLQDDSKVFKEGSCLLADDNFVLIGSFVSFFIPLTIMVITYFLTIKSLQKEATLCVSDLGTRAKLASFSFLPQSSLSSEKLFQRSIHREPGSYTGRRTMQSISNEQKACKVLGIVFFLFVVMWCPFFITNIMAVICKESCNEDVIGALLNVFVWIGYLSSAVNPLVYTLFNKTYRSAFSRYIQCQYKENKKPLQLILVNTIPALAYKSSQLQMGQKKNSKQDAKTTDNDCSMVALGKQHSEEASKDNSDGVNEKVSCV

[18] = Ratio of drug uptake in blood to plasma of rat at 10 mg/kg, po; assay type: ADME, organism-based; design: dose 10 mg/kg, route oral; settings: blood and plasma
Method in brief: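 Single 10 mg/kg oral dose. Drug concentration in whole blood was divided by the plasma concentration to give the [blood]/[plasma] ratio. Brain/plasma and CSF/plasma ratios were obtained after the same dose.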

[19] = target: T1, Melanin-concentrating hormone receptor 1; assay: Antagonist activity at human MCHR1 assessed inhibition of MCH-mediated intracellular Ca2+ calcium mobilization by aequorin assay; assay type: functional, cell-based; method in brief: as §5
[20] = Oral bioavailability in beagle dog at 3 mg/kg; assay type: ADME, organism-based, Canis lupus familiaris; settings: in vivo; method in brief: as §2
[21] = Plasma concentration in iv dosed rhesus monkey after 45 mins; assay type: ADME, organism-based, Macaca mulatta; method in brief: as §3
[22] = Mean residence time in rat at 3 mg/kg, po; assay type: ADME, organism-based; design: dose 3 mg/kg, route oral; settings: in vivo; method in brief: as §2
[23] = Volume of distribution at steady state in rat at 0.5 mg/kg, iv; assay type: ADME, organism-based; design: dose 0.5 mg/kg, route intravenous; settings: in vivo, read-out: Vdss; method in brief: as §2
[24] = Volume of distribution at steady state in cynomolgus monkey at 0.5 mg/kg, iv; assay type: ADME, organism-based, Macaca fascicularis; design: dose 0.5 mg/kg, route intravenous; settings: in vivo, read-out: Vdss; method in brief: as §2
[25] = target: Muscarinic acetylcholine receptor M3 (Homo sapiens, UniProt P20309); assay: Binding affinity to muscarinic M3 receptor
Chain of Muscarinic acetylcholine receptor M3 (P20309 whole entry): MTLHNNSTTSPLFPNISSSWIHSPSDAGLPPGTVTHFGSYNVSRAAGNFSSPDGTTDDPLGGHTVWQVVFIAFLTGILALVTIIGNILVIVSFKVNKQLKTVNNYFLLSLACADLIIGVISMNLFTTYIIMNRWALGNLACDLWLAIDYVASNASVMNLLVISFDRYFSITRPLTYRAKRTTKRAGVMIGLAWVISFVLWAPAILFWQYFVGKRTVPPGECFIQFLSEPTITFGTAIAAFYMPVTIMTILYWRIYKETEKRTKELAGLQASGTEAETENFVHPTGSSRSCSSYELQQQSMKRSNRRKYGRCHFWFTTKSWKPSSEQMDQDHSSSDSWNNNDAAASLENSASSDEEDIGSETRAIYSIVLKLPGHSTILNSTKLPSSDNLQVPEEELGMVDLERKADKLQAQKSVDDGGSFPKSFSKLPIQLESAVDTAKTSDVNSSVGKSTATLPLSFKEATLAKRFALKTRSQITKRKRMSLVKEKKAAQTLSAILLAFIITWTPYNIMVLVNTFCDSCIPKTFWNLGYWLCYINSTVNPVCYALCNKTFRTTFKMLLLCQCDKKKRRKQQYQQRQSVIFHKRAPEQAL

D(1A) dopamine receptor = D(1A) dopamine receptor (Homo sapiens, UniProt P21728); assay: Binding affinity to dopamine D1 receptor
[26] = Mean residence time in beagle dog at 3 mg/kg, po; assay type: ADME, organism-based, Canis lupus familiaris; design: dose 3 mg/kg, route oral; settings: in vivo; method in brief: as §2
[27] = target: 5-hydroxytryptamine receptor 1A (Homo sapiens, UniProt P08908); assay: Binding affinity to serotonin 5HT1A receptor
Chain of 5-hydroxytryptamine receptor 1A (P08908 whole entry): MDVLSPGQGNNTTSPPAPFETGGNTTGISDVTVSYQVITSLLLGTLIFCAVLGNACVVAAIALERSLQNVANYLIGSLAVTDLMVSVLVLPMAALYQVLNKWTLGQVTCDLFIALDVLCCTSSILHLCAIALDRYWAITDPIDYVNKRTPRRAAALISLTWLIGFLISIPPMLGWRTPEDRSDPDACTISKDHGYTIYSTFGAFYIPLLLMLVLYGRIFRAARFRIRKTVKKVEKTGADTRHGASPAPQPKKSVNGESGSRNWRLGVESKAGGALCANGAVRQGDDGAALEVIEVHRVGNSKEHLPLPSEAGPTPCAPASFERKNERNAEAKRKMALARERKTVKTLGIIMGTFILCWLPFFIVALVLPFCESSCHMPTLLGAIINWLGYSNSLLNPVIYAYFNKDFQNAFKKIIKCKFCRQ

[28] = Oral bioavailability in rat at 3 mg/kg; assay type: ADME, organism-based; settings: in vivo; method in brief: as §2
D(2) dopamine receptor = D(2) dopamine receptor (Homo sapiens, UniProt P14416); assay: Binding affinity to dopamine D2 receptor
Chain of D(2) dopamine receptor (P14416 whole entry): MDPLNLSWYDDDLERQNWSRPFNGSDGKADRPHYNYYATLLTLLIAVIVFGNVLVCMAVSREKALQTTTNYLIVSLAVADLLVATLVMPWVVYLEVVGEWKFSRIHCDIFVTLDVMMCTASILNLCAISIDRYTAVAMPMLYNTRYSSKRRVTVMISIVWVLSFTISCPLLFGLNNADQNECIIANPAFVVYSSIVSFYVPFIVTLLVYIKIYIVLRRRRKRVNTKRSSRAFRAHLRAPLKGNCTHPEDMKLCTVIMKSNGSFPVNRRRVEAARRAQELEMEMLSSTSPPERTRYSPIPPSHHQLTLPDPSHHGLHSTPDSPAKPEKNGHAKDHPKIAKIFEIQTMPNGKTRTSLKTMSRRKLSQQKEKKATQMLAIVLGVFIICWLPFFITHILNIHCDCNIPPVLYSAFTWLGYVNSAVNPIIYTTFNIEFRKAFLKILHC

[29] = target: T1, Melanin-concentrating hormone receptor 1; assay: Binding affinity to human MCHR1; method in brief: as §1
[30] = Clearance in beagle dog at 0.5 mg/kg, iv; assay type: ADME, organism-based, Canis lupus familiaris; design: dose 0.5 mg/kg, route intravenous; settings: in vivo; method in brief: as §2
[31] = Mean residence time in cynomolgus monkey at 3 mg/kg, po; assay type: ADME, organism-based, Macaca fascicularis; design: dose 3 mg/kg, route oral; settings: in vivo; method in brief: as §2
[32] = Clearance in cynomolgus monkey at 0.5 mg/kg, iv; assay type: ADME, organism-based, Macaca fascicularis; design: dose 0.5 mg/kg, route intravenous; settings: in vivo; method in brief: as §2
[33] = target: Melanin-concentrating hormone receptor 1 (Rattus norvegicus, UniProt P97639); assay: Antagonist activity at rat MCHR1 assessed inhibition of MCH-mediated intracellular Ca2+ calcium mobilization; assay type: functional, cell-based; method in brief: as §5
[34] = Volume of distribution at steady state in mouse at 0.5 mg/kg, iv; assay type: ADME, organism-based; design: dose 0.5 mg/kg, route intravenous; settings: in vivo, read-out: Vdss; method in brief: as §2
[35] = Ratio of drug uptake in CSF to plasma of rat at 10 mg/kg, po; assay type: ADME, organism-based; design: dose 10 mg/kg, route oral; settings: CSF and plasma
[36] = target: Melanin-concentrating hormone receptor 1 (Mus musculus, UniProt Q8JZL2); assay: Antagonist activity at mouse MCHR1 assessed inhibition of MCH-mediated intracellular Ca2+ calcium mobilization; assay type: functional, cell-based; method in brief: as §5
Chain of Melanin-concentrating hormone receptor 1 (Mus musculus, UniProt Q8JZL2) (Q8JZL2 whole entry): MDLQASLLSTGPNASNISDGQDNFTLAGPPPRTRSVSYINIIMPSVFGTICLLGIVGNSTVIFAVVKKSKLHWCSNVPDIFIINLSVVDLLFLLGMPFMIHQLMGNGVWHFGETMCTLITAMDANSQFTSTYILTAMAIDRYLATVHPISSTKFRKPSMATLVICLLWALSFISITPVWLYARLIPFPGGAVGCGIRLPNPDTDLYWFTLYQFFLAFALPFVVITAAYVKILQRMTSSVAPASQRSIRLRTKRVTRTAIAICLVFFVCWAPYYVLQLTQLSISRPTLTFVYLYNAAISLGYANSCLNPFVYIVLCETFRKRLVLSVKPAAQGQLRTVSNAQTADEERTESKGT

[37] = Volume of distribution at steady state in beagle dog at 0.5 mg/kg, iv; assay type: ADME, organism-based, Canis lupus familiaris; design: dose 0.5 mg/kg, route intravenous; settings: in vivo, read-out: Vdss; method in brief: as §2
[38] = target: T2, 5-hydroxytryptamine receptor 2C; assay: Antagonist activity at serotonin 5HT2C receptor assessed as blockage of intracellular calcium mobilization; assay type: functional, cell-based
[39] = target: Alpha-2C adrenergic receptor (Homo sapiens, UniProt P18825); assay: Binding affinity to adrenergic alpha2C receptor
Canis familiaris [40] = assay: Cardiotoxicity in dog assessed as QT prolongation at 100 mg/kg, po BID for 28 days; assay type: toxicity, organism-based, Canis lupus familiaris; design: dose 100 mg/kg, route oral; settings: in vivo, 672 h
[41] = target: Melanin-concentrating hormone receptor 1 (Macaca mulatta, UniProt Q8MJ89); assay: Antagonist activity at rhesus monkey MCHR1 assessed inhibition of MCH-mediated intracellular Ca2+ calcium mobilization; assay type: functional, cell-based; method in brief: as §5
Mus musculus = assay: Antiobesity activity in high fat diet-fed C57BL/6 mouse expressing wild type MCHR1 gene assessed as reduction in body weight at 100 mg/kg, po daily measured for 34 weeks relative to control; assay type: functional; design: scale not given: the % may be the effect or the level left
Method in brief: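 Wild-type and MCHR1-knockout female C57BL/6 mice given compound mixed into a 60% kCal fat high-fat diet. Body weight gain at study end compared with vehicle.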

Chain of Voltage-gated inwardly rectifying potassium channel KCNH2 (Q12809 whole entry): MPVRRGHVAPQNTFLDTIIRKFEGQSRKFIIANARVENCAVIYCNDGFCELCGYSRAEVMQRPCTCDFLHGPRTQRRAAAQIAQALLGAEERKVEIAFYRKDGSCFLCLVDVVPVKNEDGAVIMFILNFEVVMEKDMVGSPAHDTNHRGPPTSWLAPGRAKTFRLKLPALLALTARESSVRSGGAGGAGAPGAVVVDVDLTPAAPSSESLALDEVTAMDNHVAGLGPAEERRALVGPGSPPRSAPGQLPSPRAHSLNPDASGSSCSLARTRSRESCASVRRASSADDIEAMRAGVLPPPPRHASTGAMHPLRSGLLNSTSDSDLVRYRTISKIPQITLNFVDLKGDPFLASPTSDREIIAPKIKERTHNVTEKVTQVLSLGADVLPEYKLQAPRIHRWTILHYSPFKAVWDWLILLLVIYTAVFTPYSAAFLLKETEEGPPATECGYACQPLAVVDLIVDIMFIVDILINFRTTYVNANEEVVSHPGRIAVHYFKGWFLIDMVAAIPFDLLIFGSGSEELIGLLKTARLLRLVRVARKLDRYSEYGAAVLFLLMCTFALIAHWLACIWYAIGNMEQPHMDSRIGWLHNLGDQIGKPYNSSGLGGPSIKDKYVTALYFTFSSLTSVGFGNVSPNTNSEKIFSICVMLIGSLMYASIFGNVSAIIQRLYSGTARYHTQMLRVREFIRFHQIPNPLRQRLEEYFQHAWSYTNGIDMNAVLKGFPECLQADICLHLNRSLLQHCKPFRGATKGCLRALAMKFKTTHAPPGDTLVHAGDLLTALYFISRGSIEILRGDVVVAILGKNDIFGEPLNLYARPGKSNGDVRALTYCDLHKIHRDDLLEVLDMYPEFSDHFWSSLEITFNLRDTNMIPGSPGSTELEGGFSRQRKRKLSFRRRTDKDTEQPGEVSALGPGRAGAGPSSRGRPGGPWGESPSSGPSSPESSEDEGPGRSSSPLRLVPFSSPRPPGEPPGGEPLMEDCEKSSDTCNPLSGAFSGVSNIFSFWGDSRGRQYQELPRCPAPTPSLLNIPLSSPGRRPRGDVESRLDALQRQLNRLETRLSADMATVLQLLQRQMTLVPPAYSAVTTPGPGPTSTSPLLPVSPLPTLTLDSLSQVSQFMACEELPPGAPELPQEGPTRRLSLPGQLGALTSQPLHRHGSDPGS
T1 sequence (Q99705 whole entry): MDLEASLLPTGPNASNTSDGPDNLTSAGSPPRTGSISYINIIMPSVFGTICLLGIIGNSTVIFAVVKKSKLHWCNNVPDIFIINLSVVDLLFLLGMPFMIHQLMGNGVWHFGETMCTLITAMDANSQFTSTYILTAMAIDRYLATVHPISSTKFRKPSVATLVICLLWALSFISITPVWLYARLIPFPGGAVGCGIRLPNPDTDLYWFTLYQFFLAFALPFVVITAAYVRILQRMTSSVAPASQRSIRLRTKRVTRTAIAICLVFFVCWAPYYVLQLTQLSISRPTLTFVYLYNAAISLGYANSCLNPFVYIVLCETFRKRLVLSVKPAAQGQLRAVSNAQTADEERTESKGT

## C[C@H]1c2c([nH]c3ccc(C(F)(F)F)cc23)C[C@H]2CCN(CCCC3(C(=O)O)CCOCC3)C[C@@H]21
[1]
  IC50: 300 nM
[2]
  IC50: 40 nM

## C[C@H]1c2c([nH]c3ccc(C(F)(F)F)cc23)C[C@H]2CCN(CCC3(C(=O)O)CCCCC3)C[C@@H]21
[3]
  Ki: 1120 nM
[4]
  Ki: > 2000 nM
[5]
  Kp: 0.4
[6]
  bioavailability: 29%
[7]
  bioavailability: 79%
Mu-type opioid receptor
  Ki: > 2000 nM
[8]
  Ki: > 2000 nM
Rhesus monkey
  Activity: Non-toxic
Cynomolgus monkey
  Activity: Non-toxic
[1]
  IC50: > 5000 nM
[9]
  Cmax: 33 µM
[10]
  IC50: > 10000 nM
[11]
  clearance: 10.7 mL/min/kg
Canis familiaris [12]
  Activity: Non-toxic
[13]
  Ki: > 2000 nM
[14]
  MRT: 5.8 h
[15]
  clearance: 9.17 mL/min/kg
[16]
  Ki: > 2000 nM
[17]
  Ki: > 2000 nM
[18]
  blood plasma ratio: 0.79
[19]
  IC50: 1.2 nM
[20]
  bioavailability: 40%
[21]
  concentration at 0.75 h: 6.5 µM
[22]
  MRT: 7.9 h
[23]
  Vd: 3.8 L/kg
[24]
  Vd: 2.3 L/kg
[25]
  Ki: > 2000 nM
D(1A) dopamine receptor
  Ki: > 2000 nM
[26]
  MRT: 4.2 h
[27]
  Ki: > 2000 nM
[28]
  bioavailability: 70%
D(2) dopamine receptor
  Ki: 3160 nM
[29]
  Ki: 0.6 nM
[30]
  clearance: 8.83 mL/min/kg
[31]
  MRT: 11 h
[32]
  clearance: 3.67 mL/min/kg
[33]
  IC50: 0.8 nM
[34]
  Vd: 3.6 L/kg
[35]
  Kp: 0.21
[36]
  IC50: 0.6 nM
[37]
  Vd: 2.2 L/kg
[38]
  IC50: 1140 nM
[39]
  Ki: > 2000 nM
[2]
  IC50: 0.6 nM
Canis familiaris [40]
  Activity: Non-toxic
[41]
  IC50: 0.8 nM

## C[C@H]1c2c([nH]c3ccc(C(F)(F)F)cc23)C[C@H]2CCN(CCCC3CCOCC3)C[C@@H]21
[1]
  IC50: 30 nM

## C[C@H]1c2c([nH]c3ccc(C(F)(F)F)cc23)C[C@H]2CCN(CCC3(C(=O)O)CCCCC3)C[C@@H]21.Cl
Mus musculus
  Activity: 33%
